In brackets after ≈: the same amount, converted by molar mass.
Key:
Escherichia coli [1] = test: Activity of Escherichia coli TOP10 beta-lactamase OXA-97 assessed as specific activity per mg of protein at 100 uM
In short: (§1)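 Crude extracts made by sonication from A. baumannii clinical isolates and from E. coli TOP10 recombinants expressing OXA-97 or OXA-58. Specific activity measured against imipenem, meropenem, cephalothin, ceftazidime, oxacillin and benzylpenicillin, each at 100 μM final. Values are means of three independent experiments; standard deviations within 10% of means.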

Acinetobacter baumannii [2] = test: Activity of Acinetobacter baumannii phenotype 1 beta-lactamase assessed per mg of protein at 100 uM; in short: as §1
Acinetobacter baumannii [3] = test: Activity of Acinetobacter baumannii phenotype 2 beta-lactamase assessed per mg of protein at 100 uM; in short: as §1
Escherichia coli [4] = test: Activity of Escherichia coli TOP10 beta-lactamase OXA-58 assessed per mg of protein at 100 uM; in short: as §1
Acinetobacter baumannii [5] = test: Activity of Acinetobacter baumannii MAD beta-lactamase assessed per mg of protein at 100 uM; in short: as §1
Acinetobacter baumannii [6] = test: Antibacterial activity against Acinetobacter baumannii MAD […] in presence of 4 ug/ml clavulanic acid; format: functional
Acinetobacter baumannii [7] = test: Antibacterial activity against Acinetobacter baumannii CIP7010 by disk diffusion method in presence of 4 ug/ml clavulanic acid; format: functional
Acinetobacter baumannii [8] = test: Antibacterial activity against Acinetobacter baumannii CIP7010 by disk diffusion method; format: functional
In short: (§2)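 Disk diffusion on Mueller-Hinton agar plates with β-lactam and non-β-lactam antibiotic disks, interpreted per CLSI guidelines.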

Acinetobacter baumannii [9] = test: Antibacterial activity against Acinetobacter baumannii phenotype 2 […] in presence of 4 ug/ml clavulanic acid; format: functional
Acinetobacter baumannii [10] = test: Antibacterial activity against Acinetobacter baumannii MAD […]; format: functional
[11] = Antibacterial activity against Escherichia coli DH10B harboring pOXA-97 in presence of 4 ug/ml clavulanic acid; format: functional, Escherichia coli str. K-12 substr. DH10B
Escherichia coli [12] = test: Antibacterial activity against Escherichia coli TOP10 harboring pOXA-58; format: functional
Escherichia coli [13] = test: Antibacterial activity against Escherichia coli TOP10 harboring pOXA-58 in presence of 4 ug/ml clavulanic acid; format: functional
Acinetobacter baumannii [14] = test: Antibacterial activity against Acinetobacter baumannii phenotype 1 […]; format: functional; in short: as §2
[15] = Antibacterial activity against Escherichia coli DH10B harboring pOXA-97; format: functional, Escherichia coli str. K-12 substr. DH10B
[16] = Antibacterial activity against Escherichia coli DH10B; format: functional, Escherichia coli str. K-12 substr. DH10B
Escherichia coli [17] = test: Antibacterial activity against Escherichia coli TOP10 harboring pOXA-97; format: functional
Acinetobacter baumannii [18] = test: Antibacterial activity against Acinetobacter baumannii phenotype 2 […]; format: functional; in short: as §2
Acinetobacter baumannii [19] = test: Antibacterial activity against Acinetobacter baumannii phenotype 1 […] in presence of 4 ug/ml clavulanic acid; format: functional
Escherichia coli [20] = test: Antibacterial activity against Escherichia coli DH10B in presence of 4 ug/ml clavulanic acid; format: functional; settings: K-12 DH10B
Escherichia coli [21] = test: Antibacterial activity against Escherichia coli TOP10 harboring pOXA-97 in presence of 4 ug/ml clavulanic acid; format: functional
Acinetobacter baumannii [22] = test: Antibacterial activity against Acinetobacter baumannii CIP7010 harboring pOXA-97 by disk diffusion method; format: functional
In short: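 Disk diffusion on Mueller-Hinton agar with β-lactam and non-β-lactam disks, per CLSI guidelines. The strain is an electroporation transformant of recipient CIP7010, with clinical isolates A1 and A2 as plasmid donors, selected on Trypticase soy agar containing 50 μg/ml ticarcillin.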

Compound | Activity (Escherichia coli [1]) [mU/mg] | Activity (Acinetobacter baumannii [2]) [mU/mg] | Activity (Escherichia coli [4]) [mU/mg] | Activity (Acinetobacter baumannii [5]) [mU/mg] | MIC (Acinetobacter baumannii [8]) [µg/mL] | MIC (Acinetobacter baumannii [10]) [µg/mL] | MIC (Escherichia coli [12]) [µg/mL] | MIC (Acinetobacter baumannii [14]) [µg/mL] | MIC [15] [µg/mL] | MIC [16] [µg/mL] | MIC (Escherichia coli [17]) [µg/mL] | MIC (Acinetobacter baumannii [18]) [µg/mL] | MIC (Acinetobacter baumannii [22]) [µg/mL] | further results
CC(=O)OCC1=C(C(=O)O)N2C(=O)[C@@H](NC(=O)Cc3cccs3)[C@H]2SC1 | 20 | 20 | 15 | 15 | – | – | – | – | – | – | – | – | – | Activity (Acinetobacter baumannii [3]): 10 mU/mg
CC1(C)S[C@@H]2[C@H](NC(=O)Cc3ccccc3)C(=O)N2[C@H]1C(=O)O | 220 | 220 | 150 | 170 | – | – | – | – | – | – | – | – | – | Activity (Acinetobacter baumannii [3]): 210 mU/mg
Cc1onc(-c2ccccc2)c1C(=O)N[C@@H]1C(=O)N2[C@@H]1SC(C)(C)[C@@H]2C(=O)O | 220 | 230 | 210 | 230 | – | – | – | – | – | – | – | – | – | –
CC1(C)S[C@@H]2[C@H](NC(=O)[C@H](N)c3ccccc3)C(=O)N2[C@H]1C(=O)O [AMPICILLIN] | – | – | – | – | > 512 | > 512 | > 512 | > 512 | > 512 | 4 (≈ 11.4 µM) | > 512 | > 512 | – | MIC (Acinetobacter baumannii [6]): > 512 µg/mL; MIC (Acinetobacter baumannii [7]): 512 µg/mL; MIC (Acinetobacter baumannii [9]): > 512 µg/mL; MIC [11]: 128 µg/mL; MIC (Escherichia coli [13]): 128 µg/mL; MIC (Acinetobacter baumannii [19]): > 512 µg/mL; MIC (Escherichia coli [20]): 4 µg/mL; MIC (Escherichia coli [21]): 128 µg/mL
C[C@H]1[C@H](NC(=O)/C(=N\OC(C)(C)C(=O)O)c2csc(N)n2)C(=O)N1S(=O)(=O)O [AZTREONAM] | – | – | – | – | 64 (≈ 147 µM) | 32 (≈ 73.5 µM) | 0.06 (≈ 0.138 µM) | 128 (≈ 294 µM) | 0.06 (≈ 0.138 µM) | 0.12 (≈ 0.276 µM) | 0.12 (≈ 0.276 µM) | 128 (≈ 294 µM) | 64 (≈ 147 µM) | –
CO/N=C(\C(=O)N[C@@H]1C(=O)N2C(C(=O)[O-])=C(C[N+]3(C)CCCC3)CS[C@H]12)c1csc(N)n1 [CEFEPIME] | – | – | – | – | 1 (≈ 2.08 µM) | 256 (≈ 533 µM) | 0.06 (≈ 0.125 µM) | 64 (≈ 133 µM) | 0.12 (≈ 0.25 µM) | 0.06 (≈ 0.125 µM) | 0.06 (≈ 0.125 µM) | 256 (≈ 533 µM) | 1 (≈ 2.08 µM) | –
CC(C)(O/N=C(\C(=O)N[C@@H]1C(=O)N2C(C(=O)[O-])=C(C[n+]3ccccc3)CS[C@H]12)c1csc(N)n1)C(=O)O [CEFTAZIDIME] | 0.5 | 1 | 1.5 | 2 | 2 (≈ 3.66 µM) | 128 (≈ 234 µM) | 0.06 (≈ 0.11 µM) | > 512 | 0.12 (≈ 0.22 µM) | 0.06 (≈ 0.11 µM) | 0.06 (≈ 0.11 µM) | > 512 | 2 (≈ 3.66 µM) | –
C[C@@H](O)[C@H]1C(=O)N2C(C(=O)O)=C(SCCNC=N)C[C@H]12 [IMIPENEM ANHYDROUS] | 4 | 5.2 | 3 | 4.5 | 0.25 (≈ 0.835 µM) | 32 (≈ 107 µM) | 2 (≈ 6.68 µM) | 32 (≈ 107 µM) | 1 (≈ 3.34 µM) | 0.06 (≈ 0.2 µM) | 2 (≈ 6.68 µM) | 16 (≈ 53.4 µM) | 2 (≈ 6.68 µM) | –
C[C@@H](O)[C@H]1C(=O)N2C(C(=O)O)=C(S[C@@H]3CN[C@H](C(=O)N(C)C)C3)[C@H](C)[C@H]12 [MEROPENEM] | 1 | 1.7 | 1 | 1.5 | 0.25 (≈ 0.652 µM) | > 64 | 0.12 (≈ 0.313 µM) | 16 (≈ 41.7 µM) | 0.5 (≈ 1.3 µM) | 0.06 (≈ 0.156 µM) | 0.12 (≈ 0.313 µM) | 16 (≈ 41.7 µM) | 2 (≈ 5.22 µM) | –
CC1(C)S[C@@H]2[C@H](NC(=O)[C@H](C(=O)O)c3ccsc3)C(=O)N2[C@H]1C(=O)O [TICARCILLIN] | – | – | – | – | 4 (≈ 10.4 µM) | > 512 | > 512 | > 512 | > 512 | 4 (≈ 10.4 µM) | > 512 | 64 (≈ 166 µM) | > 512 | –

From ChEMBL document CHEMBL1255327, “Carbapenem-resistant Acinetobacter baumannii isolates from Tunisia producing the OXA-58-like carbapenem-hydrolyzing oxacillinase OXA-97” (2008)
